The source of these data is ChEMBL document CHEMBL1142992, “Discovery of diaryl imidazolidin-2-one derivatives, a novel class of muscarinic M3 selective antagonists (Part 1)” (J Med Chem, 2007).

In general, Ki refers to a measure of affinity in units of concentration, obtained from inhibition or displacement. In general, inhibition refers to the relative decrease from the control value, in per cent.

SMILES strings stand for the structures.

The first test deals with T1, Muscarinic acetylcholine receptor M2 (Homo sapiens, UniProt P08172).
T1 sequence (P08172 whole entry): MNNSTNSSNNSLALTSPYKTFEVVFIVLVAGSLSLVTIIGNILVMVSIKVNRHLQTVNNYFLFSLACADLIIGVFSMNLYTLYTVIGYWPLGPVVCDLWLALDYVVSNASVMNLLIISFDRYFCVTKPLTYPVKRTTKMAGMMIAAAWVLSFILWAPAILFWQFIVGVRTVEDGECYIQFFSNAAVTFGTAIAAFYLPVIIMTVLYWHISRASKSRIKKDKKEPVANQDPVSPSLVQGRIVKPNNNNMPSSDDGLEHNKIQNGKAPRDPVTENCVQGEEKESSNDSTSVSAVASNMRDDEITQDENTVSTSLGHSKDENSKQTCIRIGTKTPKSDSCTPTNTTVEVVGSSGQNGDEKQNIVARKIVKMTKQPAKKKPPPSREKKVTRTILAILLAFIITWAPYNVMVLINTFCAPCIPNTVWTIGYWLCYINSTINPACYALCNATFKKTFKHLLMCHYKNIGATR
Description: Displacement of [3H]N-methyl-scopolamine from human muscarinic M2 receptor expressed in CHO K1 cells. It counts as cell-based. Summed up:
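Membranes from CHO-K1 cells expressing human M2 receptor, homogenized and stored at -80 °C, resuspended in 50 mM Tris-HCl pH 7.4, 2.5 mM MgCl2, 1 mM EDTA. [3H]-N-methyl scopolamine 0.1-0.3 nM; nonspecific binding with cold N-methyl scopolamine. 10-point curves in duplicate, 60 min at room temperature, filtration through GF/B, scintillation counting.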
For the compound `O=C1NC(Cc2ccccc2)(Cc2ccccc2)CN1C1CCN(Cc2ccccc2)CC1`, the Ki is listed as 2.95 µM (antagonist).

With `COc1ccc(CN2CCC(N3CC(c4ccccc4)(c4ccccc4)NC3=O)CC2)cc1`, the Ki is 0.49 µM (antagonist).

Regarding `O=C1NC(c2ccccc2)(c2ccccc2)CN1C1CCCN(Cc2ccccc2)CC1` (configuration not stated), the Ki is 0.002 µM (antagonist).

`O=C1N(C2CCN(Cc3ccccc3)CC2)CC(c2ccccc2)N1Cc1ccccc1` (configuration not stated): the Ki was 0.629 µM (antagonist).

Consider `O=C1NC(c2ccccc2)(c2ccccc2)CN1C1CC2CCC(C1)N2Cc1ccccc1` (configuration not stated), for which the Ki is 0.065 µM (antagonist).

Turning to `O=C1OC(c2ccccc2)(c2ccccc2)CN1C1CCN(Cc2ccccc2)CC1`, the Ki is 0.908 µM (antagonist).

As to `O=C1NC(c2ccccc2)(c2ccccc2)CN1C1CCN(Cc2cccnc2)CC1`, the Ki was 0.302 µM (antagonist).

With `O=C1NC(c2ccccc2)(C2CCCCC2)CN1C1CCN(Cc2cccc(Cl)c2)CC1` (configuration not stated), the inhibitory constant (Ki) was 0.515 µM (antagonist).

Consider `O=C1NC(c2ccccc2)(c2ccccc2)CN1C1CCN(Cc2cccc(F)c2)CC1`, for which the inhibition constant (Ki) was 0.302 µM (antagonist).

Regarding `O=C1NC(c2ccccc2)(c2ccccc2)CN1[C@H]1CCN(Cc2ccccc2)C1`, the Ki is on record as 2.27 µM (antagonist).

Regarding `Cc1cccc(CN2CCC(N3CC(c4ccccc4)(C4CCCCC4)NC3=O)CC2)c1` (configuration not stated), the inhibitory constant (Ki) was 0.166 µM (antagonist).

Consider `O=C1NC(c2ccccc2)(c2ccccc2)CN1C1CCN(Cc2cccs2)CC1`, for which the Ki was 0.927 µM (antagonist).

On to `Nc1cccc(CN2CCC(N3CC(c4ccccc4)(c4ccccc4)NC3=O)CC2)c1`, for which the inhibition constant Ki was 0.182 µM (antagonist).

Take `CN1C(=O)N(C2CCN(Cc3ccccc3)CC2)CC1(c1ccccc1)c1ccccc1`: the Ki is 0.52 µM (antagonist).

For the compound `CN1CCC(N2CC(c3ccccc3)(c3ccccc3)NC2=O)CC1`, the Ki was 2.92 µM (antagonist).

In the case of `O=C1NC(c2ccccc2)(c2ccccc2)CN1C1CCN(CCc2ccccc2)CC1`, the Ki is 0.411 µM (antagonist).

With `O=C1NC(c2ccccc2)(c2ccccc2)CN1[C@@H]1CCN(Cc2ccccc2)C1`, the Ki was 0.0822 µM (antagonist).

`COc1cccc(CN2CCC(N3CC(c4ccccc4)(c4ccccc4)NC3=O)CC2)c1`: the Ki was 0.695 µM (antagonist).

With `O=C1NC(c2ccccc2)(c2ccccc2)CN1C1CCN(Cc2cccc(O)c2)CC1`, the Ki was 0.0479 µM (antagonist).

As to `O=C1NC(c2ccccc2)(c2ccccc2)CN1C1CCN(CCOc2ccccc2)CC1`, the Ki is 0.328 µM (antagonist).

Turning to `O=C1NC(c2ccccc2)(c2ccccc2)CN1C1CCN(Cc2ccc(Cl)cc2)CC1`, the inhibitory constant (Ki) is 0.296 µM (antagonist).

In the next test the target is T2, Muscarinic acetylcholine receptor M2 (Homo sapiens) (UniProt P08172).
T2 sequence (whole entry): T1 sequence (P08172 whole entry)
Description: Displacement of [3H]N-methyl-scopolamine from human muscarinic M2 receptor expressed in CHO K1 cells at 10 uM. It counts as cell-based. On the technique in general: Loss of bound radioactivity is the signal in a displacement assay; it reports binding, not function.
For the compound `O=C1NC(c2ccccc2)(c2ccccc2)CN1C1CCN(Cc2ccccc2Cl)CC1`, the inhibition was under 50%.

Consider `COc1ccccc1CN1CCC(N2CC(c3ccccc3)(c3ccccc3)NC2=O)CC1`, for which the inhibition was under 50%.

As for `O=C1NC(c2ccccc2)(c2ccccc2)CN1C1CCN(CC2CCCCC2)CC1`, the inhibition is under 50%.

Turning to `O=C1NC(c2ccccc2)(c2ccccc2)CN1C1CCN(Cc2c[nH]cn2)CC1`, the inhibition was under 50%.

With `COc1ccc(C2(c3ccc(OC)cc3)CN(C3CCN(Cc4ccccc4)CC3)C(=O)N2)cc1`, the inhibition was under 50%.

`O=C1NC(c2ccccc2)(c2ccccc2)CN1C1CCN(Cc2cccc(C(F)(F)F)c2)CC1`: the inhibition is under 50%.

In the case of `O=C1NC(c2ccccc2)(c2ccccc2)CN1C1CCCN(Cc2ccccc2)C1` (configuration not stated), the inhibition was under 50%.

Compound `O=C1NC(c2ccccc2)(c2ccccc2)C(=O)N1C1CCN(Cc2ccccc2)CC1` yielded an inhibition of under 50%.

Regarding `N#Cc1cccc(CN2CCC(N3CC(c4ccccc4)(c4ccccc4)NC3=O)CC2)c1`, the inhibition was under 50%.

For the compound `O=C1NC(c2ccccc2)(c2ccccc2)CN1C1CCN(Cc2cccc(OC(F)(F)F)c2)CC1`, the inhibition was under 50%.

Compound `O=C1NC(c2ccccc2)(c2ccccc2)CN1C1CCN(c2ccccc2)CC1` came in with an inhibition of under 50%.
